The results in this text go back to ChEMBL document CHEMBL2417530, “Coumarin derivatives protect against ischemic brain injury in rats” (Eur J Med Chem, 2013).

In general, Vd refers to the apparent volume that relates the amount in the body to the concentration in plasma or blood. Low values mean little distribution into tissue, high ones wide distribution into tissue.

Series [1] concerns Rattus norvegicus. The series can be described thus: In vivo neuroprotective activity in Sprague-Dawley rat transient middle cerebral artery occlusion model assessed as suppression of neuropathological changes at 1.5 to 6 mg/kg, iv measured 24 hrs post reperfusion by uranyl acetate/lead citrate staining-based transmission electron microscopic analysis. The class given is functional, organism-based. Put shortly:
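Rats had 60 min MCAO with iv dosing (1.5-6.0 mg/kg) at reperfusion. At 24 h they were perfused with PBS, then acrolein in 2% paraformaldehyde. Tissue was postfixed in 2.5% glutaraldehyde for 2 h and 1% OsO4 for 2 h, dehydrated and Epon-embedded. Ultrathin sections were stained with uranyl acetate/lead citrate and examined by TEM at 12000×.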

Series [2] deals with Cortex. The series can be described thus: Clearance in Sprague-Dawley rat cortex at 2 x 10^-5 mol/kg, iv by LC-MS analysis. It counts as ADME, organism-based. The settings on record: in vivo. Put shortly: (§1)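 Male Sprague-Dawley rats (260-280 g, n = 4) given a single iv dose of 6 mg/kg. Blood was taken from the jugular vein into heparin tubes under ether, and plasma was spun out and stored at -70 °C. After saline perfusion, cortex was homogenized in 2 volumes of water. Samples were precipitated with acetonitrile with internal standard added and quantified by LC-MS against a weighted linear calibration.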

For series [3], the system named is Plasma. Put plainly: Drug uptake in Sprague-Dawley rat plasma at 2 x 10^-5 mol/kg, iv measured at 60 mins by LC-MS analysis. The settings on record: in vivo, 1 h. It counts as ADME, organism-based. A digest of the protocol: as §1
A short description of series [4]: Volume of distribution in Sprague-Dawley rat cortex at 2 x 10^-5 mol/kg, iv by LC-MS analysis. The class given is ADME, organism-based. The conditions noted are these: 2e-05 mol/kg. Put shortly:
as §1

For series [5], the system named is Rattus norvegicus. Put plainly: Anti-ischemia activity in Sprague-Dawley rat transient middle cerebral artery occlusion model assessed as inhibition of Bax protein expression in hippocampus at 1.5 to 6 mg/kg, iv measured 24 hrs post reperfusion by Western blot analysis relative to vehicle-treated control. The class given is functional, organism-based. Put shortly:
(§2)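 Rats underwent 60 min intraluminal right MCA occlusion under chloral hydrate, then reperfusion, with iv saline or drug (1.5, 3.0, 6.0 mg/kg) at reperfusion. At 24 h they were saline-perfused and cortex and hippocampus lysed in RIPA buffer. Protein was BCA-normalized, run on SDS-PAGE and blotted for Bcl-2, Bax, cleaved caspase-3 and β-actin with ECL detection; n = 4.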

Series [6] is described as follows: Cytotoxicity against rat PC12 cells assessed as cell proliferation at 10 uM by MTT assay relative to control. The settings on record: read-out: Activity. It counts as cell-based, PC-12. Put shortly:
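PC12 cells were grown in DMEM with 5% FBS, 5% horse serum and 2 mM glutamine at 37 °C, 5% CO2. They were seeded at 5×10^3 cells/well for 24 h, then exposed to 10 µM compound in full medium. Viability was read by MTT (5 mg/mL, 4 h) at 570 nm as % of control absorbance; n = 3.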
For orientation: Tetrazolium assays rely on reduction of a dye to a coloured formazan, in cell work by metabolically active cells.

The subject of series [7] is Rattus norvegicus. The series can be described thus: Anti-ischemia activity in Sprague-Dawley rat transient middle cerebral artery occlusion model assessed as upregulation of Bcl-2 protein expression in cerebral cortex at 1.5 to 6 mg/kg, iv measured 24 hrs post reperfusion by Western blot analysis relative to vehicle-treated control. The class given is functional, organism-based. A digest of the protocol: as §2
On the technique in general: Immunoblotting shows a protein as a band on a membrane.

Each structure is given as a SMILES string. The source made the active and inactive calls. The calls are words filed in the database; no cut-off is given here.

Regarding `COc1cc(O)cc2oc(=O)c(N3CCN(C)CC3)c(C)c12`, the result in series [1] and in series [7] was Active. In series [2], this compound showed a CL of 0.558 L/min. The Drug uptake entry in series [3] is recorded as “Not Active”. In series [4], this compound gave a Vd of 12.3 L. For the same compound, the inhibition result in series [5] was “Active”. In series [6], the viability at 10 µM was found to be 101%.
